Non-standard residues stand in square brackets, D forms with d. Residues, ends and D or L forms follow the SMILES beside them. d2Nal = N[C@H](Cc1ccc2ccccc2c1)C(=O)O Some results are limits rather than exact numbers.

Consider 14 compounds from ChEMBL document CHEMBL1142696, “Design and synthesis of melanocortin peptides with candidacidal and anti-TNF-alpha properties” (2005).

In one experiment the test system is Candida albicans. Kind of experiment: Inhibition of Candida albicans colony forming units (CFU) at 1e-4 M compound. The format is functional. In a few lines:
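Six C. albicans isolates (five clinical, ATCC 24433), grown 48 h at 32 °C in Sabouraud-dextrose broth, washed and held in distilled water. 1 × 10^6 cells exposed to peptide at 10^-4 M final, 2 h at 37 °C; water controls. Diluted, plated on blood agar for 48 h at 37 °C, colonies counted manually. Kill = 100 − (test CFU/control CFU × 100). Triplicates, two independent experiments.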

Another experiment concerns PBMC. Kind of experiment: Inhibition of tumor necrosis factor alpha release by endotoxin stimulated human peripheral blood mononuclear cells at 1e-4 M. The format is functional. In short, it runs like this: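 Human PBMC from five normal donors, isolated by Ficoll-Hypaque density centrifugation, washed in PBS and kept in RPMI 1640 with HEPES, glutamine, 10% FCS and penicillin/streptomycin. Cells at 2.5 × 10^5 per well were held 24 h at 37 °C, 5% CO2 with E. coli 055:B5 endotoxin 1 ng/mL plus peptide 10^-4 M. Supernatant TNF-α measured by immunoassay; % inhibition versus saline control, mean ± SD.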

With `CC(C)[C@H](NC(=O)[C@H](Cc1ccccc1)NC(=O)[C@H](CCCCN)NC(=O)CNC(=O)[C@H](Cc1c[nH]c2ccccc12)NC(=O)[C@H](CCCN=C(N)N)NC(=O)[C@@H](Cc1ccc2ccccc2c1)NC(=O)[C@H](C)N)C(N)=O`, the Inhibition – broadly, the percentage by which the read-out fell short of the control – in the experiment with Candida albicans is reported as 62.8%; with PBMC it was less than 10%.

Consider `NC(=O)[C@H](Cc1c[nH]c2ccccc12)NC(=O)[C@H](CCCN=C(N)N)NC(=O)[C@@H](Cc1ccc2ccccc2c1)NC(=O)[C@@H](N)Cc1c[nH]cn1`, for which the Inhibition in the experiment with Candida albicans is 43%; in the experiment on PBMC it was 13.9%.

Consider `CC(C)[C@H](NC(=O)[C@H](Cc1ccccc1)NC(=O)[C@H](CCCCN)NC(=O)CNC(=O)[C@H](Cc1c[nH]c2ccccc12)NC(=O)[C@H](C)NC(=O)[C@@H](Cc1ccc2ccccc2c1)NC(=O)[C@@H](N)Cc1c[nH]cn1)C(N)=O`, for which the Inhibition in the experiment with Candida albicans was 95.7%; with PBMC, 23%.

On to `CC(C)[C@H](NC(=O)[C@H](Cc1ccccc1)NC(=O)[C@H](CCCCN)NC(=O)CNC(=O)[C@H](C)NC(=O)[C@H](CCCN=C(N)N)NC(=O)[C@@H](Cc1ccc2ccccc2c1)NC(=O)[C@@H](N)Cc1c[nH]cn1)C(N)=O`, for which the Inhibition with Candida albicans is reported as 24.9%; in the experiment on PBMC, 18.1%.

As for `CC(C)[C@H](NC(=O)[C@H](Cc1ccccc1)NC(=O)[C@H](CCCCN)NC(=O)CNC(=O)[C@H](Cc1c[nH]c2ccccc12)NC(=O)[C@H](CCCN=C(N)N)NC(=O)[C@H](N)Cc1ccc2ccccc2c1)C(N)=O`, the Inhibition in the experiment with Candida albicans is reported as 51.4%; in the experiment with PBMC, less than 10%.

`CC(C)[C@H](NC(=O)[C@H](Cc1ccccc1)NC(=O)[C@H](CCCCN)NC(=O)CN)C(N)=O` (H-GKFV-NH2): the figures for the Inhibition in the experiment on Candida albicans and with PBMC were 5% and less than 10%, respectively.

Turning to `CC(C)[C@H](NC(=O)[C@H](Cc1ccccc1)NC(=O)[C@H](CCCCN)NC(=O)CNC(=O)[C@H](Cc1c[nH]c2ccccc12)NC(=O)[C@H](CCCN=C(N)N)NC(=O)[C@H](C)NC(=O)[C@@H](N)Cc1c[nH]cn1)C(N)=O` (H-HARWGKFV-NH2), the Inhibition was 49.9% with Candida albicans and less than 10% with PBMC.

Regarding `CC(C)[C@H](NC(=O)[C@H](Cc1ccccc1)NC(=O)[C@H](CCCCN)NC(=O)CNC(=O)[C@H](Cc1c[nH]c2ccccc12)NC(=O)[C@H](CCCNC(=N)N)NC(=O)[C@H](Cc1ccccc1)NC(=O)[C@@H](N)Cc1cnc[nH]1)C(N)=O` (H-HFRWGKFV-NH2), the Inhibition in the experiment on Candida albicans is 90.8%; with PBMC, less than 10%.

For the compound `CC(C)[C@H](NC(=O)[C@@H]1CCCN1C(=O)[C@H](CCCCN)NC(=O)CNC(=O)[C@H](Cc1c[nH]c2ccccc12)NC(=O)[C@H](CCCN=C(N)N)NC(=O)[C@H](Cc1ccccc1)NC(=O)[C@@H](N)Cc1c[nH]cn1)C(N)=O` (H-HFRWGKPV-NH2), the Inhibition in the experiment on Candida albicans is listed as 59.4%; in the experiment with PBMC it was 12.3%.

Regarding `CC(C)[C@H](NC(=O)[C@H](Cc1ccccc1)NC(=O)[C@H](CCCCN)NC(=O)CNC(=O)[C@H](Cc1c[nH]c2ccccc12)NC(=O)[C@H](CCCN=C(N)N)NC(=O)[C@@H](Cc1ccc2ccccc2c1)NC(=O)[C@@H](N)Cc1c[nH]cn1)C(N)=O` (H-H[d2Nal]RWGKFV-NH2), the Inhibition was 99.8% with Candida albicans and 18.7% with PBMC.

`CC(C)[C@H](NC(=O)[C@@H]1CCCN1C(=O)[C@H](CCCCN)NC(=O)CNC(=O)[C@H](Cc1c[nH]c2ccccc12)NC(=O)[C@H](CCCN=C(N)N)NC(=O)[C@@H](Cc1ccc2ccccc2c1)NC(=O)[C@@H](N)Cc1c[nH]cn1)C(N)=O` (H-H[d2Nal]RWGKPV-NH2): the values for the Inhibition in the experiment with Candida albicans and with PBMC were 95.3% and 41.8%, respectively.

`CC(C)[C@H](NC(=O)[C@H](Cc1ccccc1)NC(=O)[C@@H](N)CCCCN)C(N)=O` (H-Lys-Phe-Val-NH2): the figures for the Inhibition with Candida albicans and with PBMC were 2.7% and less than 10%, respectively.

Take `CC(C)[C@H](NC(=O)[C@H](Cc1ccccc1)NC(=O)[C@H](CCCCN)NC(=O)CNC(=O)[C@H](Cc1c[nH]c2ccccc12)NC(=O)[C@@H](N)CCCN=C(N)N)C(N)=O` (H-RWGKFV-NH2): the Inhibition was 19.3% in the experiment with Candida albicans and less than 10% in the experiment on PBMC.

As for `CC(C)[C@H](NC(=O)[C@H](Cc1ccccc1)NC(=O)[C@H](CCCCN)NC(=O)CNC(=O)[C@@H](N)Cc1c[nH]c2ccccc12)C(N)=O` (H-WGKFV-NH2), the Inhibition is 5.7% in the experiment on Candida albicans and less than 10% in the experiment with PBMC.
